In one data set the target is P2Y purinoceptor 12 (Homo sapiens, UniProt Q9H244). Nature of the data set: Displacement of [3H]-2-methyl-thio-adenosine 5'-diphosphate from human recombinant P2Y12 expressed in CHO cell membranes by scintillation counting method. The method, boiled down: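 CHO cells expressing recombinant P2Y₁₂ receptors, incubated with tritium-labeled 2-methyl-thio-adenosine 5'-diphosphate plus test compound; IC₅₀ from displacement curves, each point in triplicate; reference compound run with every compound set, and set re-analyzed if its IC₅₀ fell outside pre-set 95% confidence interval.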
(In general: Displacement assays read how much labelled ligand stays bound in the presence of the test substance.)

Data set [1] concerns Platelet. Kind of data set: Inhibition of ADP-induced platelet aggregation in human platelet rich plasma assessed as remaining activity at 500 nM by in-vitro light transmission aggregometry assay. The format is functional. Put shortly: (§1)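 Light transmission aggregometry in human platelet-rich plasma; compound incubated, aggregation triggered with 3 µM ADP; remaining activity (RA) recorded at a single compound level (1000, 500 or 100 nM).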

In data set [2] the test system is Platelet. Nature of the data set: Inhibition of ADP-induced platelet aggregation in human platelet rich plasma assessed as remaining activity at 100 nM by in-vitro light transmission aggregometry assay. It counts as functional. The method, boiled down:
as §1

The test system of data set [3] is Platelet. Nature of the data set: Inhibition of ADP-induced platelet aggregation in human platelet rich plasma by in-vitro light transmission aggregometry assay. It counts as functional. The method, boiled down: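 Human platelet-rich plasma incubated with compound, aggregation induced by 3 µM ADP and read by light transmission aggregometry; IC₅₀ derived from concentration–response curve.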

A short description of data set [4]: Potency shift, ratio of IC50 for inhibition of ADP-induced platelet aggregation in human platelet rich plasma to IC50 for displacement of [3H]-2-methyl-thio-adenosine 5'-diphosphate from human recombinant P2Y12 expressed in CHO cell membranes.
Data set [5] in a line: Solubility in neutral pH. The format is physicochemical.
Data set [6] in a line: Solubility in basic pH. The format is physicochemical.
The target in data set [7] is T1, Cytochrome P450 3A4 (Homo sapiens, UniProt P08684). Kind of data set: Inhibition of CYP3A4 in human liver microsomes assessed as reduction in midazolam 1'-hydroxylation. It counts as ADME.
Data set [8] has as its target T1, Cytochrome P450 3A4. Kind of data set: Inhibition of CYP3A4 in human liver microsomes assessed as reduction in testosterone 6beta-hydroxylation. It counts as ADME.
In another data set the target is Cytochrome P450 2D6 (Homo sapiens, UniProt P10635). Nature of the data set: Inhibition of CYP2D6 in human liver microsomes assessed as reduction in dextromethorphan-O demethylation. It counts as ADME.
Another data set concerns the target Cytochrome P450 2C9 (Homo sapiens, UniProt P11712). Kind of data set: Inhibition of CYP2C9 in human liver microsomes assessed as reduction in diclofenac 4'-hydroxylation. The format is ADME. For orientation: Liver microsomes are a subcellular fraction often used to study metabolism.
Data set [9] deals with Liver microsome. Nature of the data set: Metabolic stability assay in human liver microsomes assessed as parent drug disappearance at 1 uM after 20 mins by HPLC and mass spectrometry method. It counts as ADME.
Data set [10] relates to Liver microsome. Nature of the data set: Metabolic stability assay in rat liver microsomes assessed as parent drug disappearance at 1 uM after 20 mins by HPLC and mass spectrometry method. The format is ADME.
Data set [11] deals with Voltage-gated inwardly rectifying potassium channel KCNH2 (Homo sapiens, UniProt Q12809). Nature of the data set: Inhibition of human ERG expressed in HEK cells by patch-clamp assay. The format is cell-based. The following applies: hek293. A general note: In patch-clamp work, channel activity is measured electrically.

The values that follow come from ChEMBL document CHEMBL3351863, “Optimization of 2-phenyl-pyrimidine-4-carboxamides towards potent, orally bioavailable and selective P2Y(12) antagonists for inhibition of platelet aggregation” (Bioorg Med Chem Lett, 2014).

Where only a bound is given, the exact number is not on record here.

Chain of P2Y purinoceptor 12 (Q9H244 whole entry): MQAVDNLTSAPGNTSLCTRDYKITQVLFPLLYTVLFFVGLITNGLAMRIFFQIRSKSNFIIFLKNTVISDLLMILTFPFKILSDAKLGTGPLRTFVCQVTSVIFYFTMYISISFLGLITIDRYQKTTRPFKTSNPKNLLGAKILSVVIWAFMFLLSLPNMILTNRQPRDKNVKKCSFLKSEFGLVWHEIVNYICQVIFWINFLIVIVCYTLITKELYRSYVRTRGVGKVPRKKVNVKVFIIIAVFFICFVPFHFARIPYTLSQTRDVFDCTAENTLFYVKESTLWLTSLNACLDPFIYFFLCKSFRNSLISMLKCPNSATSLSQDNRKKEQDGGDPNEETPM
Chain of Voltage-gated inwardly rectifying potassium channel KCNH2 (Q12809 whole entry): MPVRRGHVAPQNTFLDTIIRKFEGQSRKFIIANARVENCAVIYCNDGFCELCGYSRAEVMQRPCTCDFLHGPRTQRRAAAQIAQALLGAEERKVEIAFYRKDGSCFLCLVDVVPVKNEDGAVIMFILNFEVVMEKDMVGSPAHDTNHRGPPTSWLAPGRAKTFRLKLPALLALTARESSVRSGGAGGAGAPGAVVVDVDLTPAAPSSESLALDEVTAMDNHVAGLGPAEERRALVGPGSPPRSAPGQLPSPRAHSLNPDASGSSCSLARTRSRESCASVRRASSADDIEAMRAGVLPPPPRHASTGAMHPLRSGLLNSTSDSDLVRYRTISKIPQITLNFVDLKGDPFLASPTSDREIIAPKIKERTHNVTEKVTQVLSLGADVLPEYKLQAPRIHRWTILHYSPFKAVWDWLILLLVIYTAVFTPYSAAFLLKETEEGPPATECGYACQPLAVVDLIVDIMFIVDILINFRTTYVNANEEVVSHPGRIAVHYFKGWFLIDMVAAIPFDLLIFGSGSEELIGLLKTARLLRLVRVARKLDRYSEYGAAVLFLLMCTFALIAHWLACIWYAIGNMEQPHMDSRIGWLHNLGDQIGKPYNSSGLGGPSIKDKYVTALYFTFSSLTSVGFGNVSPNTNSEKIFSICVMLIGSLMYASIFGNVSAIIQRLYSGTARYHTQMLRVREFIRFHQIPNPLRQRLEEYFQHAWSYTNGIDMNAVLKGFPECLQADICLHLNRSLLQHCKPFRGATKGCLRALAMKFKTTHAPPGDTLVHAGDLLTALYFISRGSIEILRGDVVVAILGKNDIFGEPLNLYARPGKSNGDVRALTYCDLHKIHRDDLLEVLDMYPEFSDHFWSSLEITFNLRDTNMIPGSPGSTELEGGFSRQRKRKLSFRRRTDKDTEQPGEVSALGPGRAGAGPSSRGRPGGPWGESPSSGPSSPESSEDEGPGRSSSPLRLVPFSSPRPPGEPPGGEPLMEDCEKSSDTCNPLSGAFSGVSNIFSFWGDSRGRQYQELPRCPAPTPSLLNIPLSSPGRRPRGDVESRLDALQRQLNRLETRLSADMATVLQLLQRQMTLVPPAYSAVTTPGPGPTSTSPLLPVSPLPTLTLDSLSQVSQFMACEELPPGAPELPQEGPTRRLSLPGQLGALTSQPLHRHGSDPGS
Chain of Cytochrome P450 2C9 (P11712 whole entry): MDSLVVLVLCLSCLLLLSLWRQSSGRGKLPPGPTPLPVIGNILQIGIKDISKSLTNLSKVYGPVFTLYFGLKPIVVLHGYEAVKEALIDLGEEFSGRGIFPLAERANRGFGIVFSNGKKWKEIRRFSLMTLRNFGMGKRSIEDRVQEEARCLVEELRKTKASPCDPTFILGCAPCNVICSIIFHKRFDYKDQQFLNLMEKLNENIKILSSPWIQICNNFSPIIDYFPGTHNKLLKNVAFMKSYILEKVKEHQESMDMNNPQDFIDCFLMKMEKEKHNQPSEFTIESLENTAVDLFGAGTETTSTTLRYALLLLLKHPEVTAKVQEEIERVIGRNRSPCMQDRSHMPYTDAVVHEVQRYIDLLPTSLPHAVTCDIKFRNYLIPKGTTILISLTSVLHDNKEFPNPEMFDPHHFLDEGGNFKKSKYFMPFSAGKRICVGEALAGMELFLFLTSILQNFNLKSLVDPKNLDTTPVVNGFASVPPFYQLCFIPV
Chain of Cytochrome P450 2D6 (P10635 whole entry): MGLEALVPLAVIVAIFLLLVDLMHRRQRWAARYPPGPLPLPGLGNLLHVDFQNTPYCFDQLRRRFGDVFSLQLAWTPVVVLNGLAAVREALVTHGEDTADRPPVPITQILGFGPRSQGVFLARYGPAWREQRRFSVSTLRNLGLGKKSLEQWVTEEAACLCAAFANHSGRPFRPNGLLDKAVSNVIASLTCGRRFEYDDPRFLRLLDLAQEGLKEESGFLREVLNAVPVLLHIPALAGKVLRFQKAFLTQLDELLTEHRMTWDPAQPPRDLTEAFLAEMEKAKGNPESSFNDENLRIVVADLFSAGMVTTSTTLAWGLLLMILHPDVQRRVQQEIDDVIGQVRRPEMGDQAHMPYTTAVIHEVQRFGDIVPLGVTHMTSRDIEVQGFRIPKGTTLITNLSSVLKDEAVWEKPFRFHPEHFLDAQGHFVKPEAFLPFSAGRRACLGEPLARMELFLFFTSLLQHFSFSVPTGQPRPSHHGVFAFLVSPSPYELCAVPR
T1 sequence (P08684 whole entry): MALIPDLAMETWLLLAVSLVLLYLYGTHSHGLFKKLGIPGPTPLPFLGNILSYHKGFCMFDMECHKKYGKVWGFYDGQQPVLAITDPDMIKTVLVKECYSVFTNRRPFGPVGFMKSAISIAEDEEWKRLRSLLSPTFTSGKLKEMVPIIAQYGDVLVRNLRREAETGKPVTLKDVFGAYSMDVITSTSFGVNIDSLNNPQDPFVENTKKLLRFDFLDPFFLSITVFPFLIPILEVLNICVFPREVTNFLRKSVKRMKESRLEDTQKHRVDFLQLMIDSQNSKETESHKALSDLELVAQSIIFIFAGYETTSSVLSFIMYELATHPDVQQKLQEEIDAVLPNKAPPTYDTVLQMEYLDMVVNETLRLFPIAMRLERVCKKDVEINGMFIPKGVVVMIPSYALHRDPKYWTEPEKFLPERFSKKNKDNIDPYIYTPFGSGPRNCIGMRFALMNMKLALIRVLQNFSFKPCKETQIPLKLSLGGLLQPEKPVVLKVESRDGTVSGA

Consider `CCOC(=O)N1CCN(C(=O)[C@H](CCC(=O)O)NC(=O)c2cc(NC(C)CO)nc(-c3ccccc3)n2)CC1` (some centres undefined), for which the IC50 (in general, the concentration at which inhibition is half-maximal) on P2Y purinoceptor 12 came out at 0.056 µM; in the data set with Platelet [3] (Homo sapiens, Platelet, Plasma), 0.055 µM. The Activity in the data set on Platelet [1] is reported as less than 30%; with Platelet [2], less than 70%. The “Ratio IC50” value in data set [4] is on record as 0.98. Besides, the solubility result in data set [5] and in [6] was “soluble” in each case. In addition, the “inhibition (INH)” value (at Cytochrome P450 3A4 [7]; on Cytochrome P450 3A4 [8]; at Cytochrome P450 2D6; at Cytochrome P450 2C9; in data set [11]) was “Not Active” in each case. In addition, the Stability result with Liver microsome [9] and with Liver microsome [10] was “Stable” each time.
As to `CCOC(=O)N1CCN(C(=O)[C@H](CCC(=O)O)NC(=O)c2cc(-c3ccc(OC)cc3)nc(-c3ccccc3)n2)CC1`, the IC50 at P2Y purinoceptor 12 amounted to 0.031 µM; with Platelet [3] (Homo sapiens, Platelet, Plasma), 0.523 µM. In addition, the Activity with Platelet [1] is reported as 30%. For the same compound, the “Ratio IC50” value in data set [4] is 17. Besides, the solubility result in data set [5] and in data set [6] was “soluble” each time. Further, the “inhibition (INH)” value (on Cytochrome P450 3A4 [7]; on Cytochrome P450 3A4 [8]; on Cytochrome P450 2D6; at Cytochrome P450 2C9; in [11]) was “Not Active” in each case. The Stability entry in the data set with Liver microsome [9] and in the data set on Liver microsome [10] was “Stable” throughout.
For the compound `CCOC(=O)N1CCN(C(=O)[C@H](CCC(=O)O)NC(=O)c2cc(NC(C)COC)nc(-c3ccccc3)n2)CC1` (some centres undefined), the Activity in the data set with Platelet [1] is on record as less than 30%; with Platelet [2], less than 70%. The compound also showed an IC50 in the data set on Platelet [3] (Homo sapiens, Platelet, Plasma) of 0.139 µM. Besides, the “Ratio IC50” value in data set [4] was determined as 1.4. In addition, the solubility entry in data set [5] and in data set [6] was “soluble” throughout. Moreover, the “inhibition (INH)” value (on Cytochrome P450 3A4 [7]; at Cytochrome P450 3A4 [8]; on Cytochrome P450 2D6; on Cytochrome P450 2C9; in [11]) was “Not Active” in each case. Also, the Stability entry in the data set on Liver microsome [9] and in the data set on Liver microsome [10] was “Stable” each time.
In the case of `CCOC(=O)N1CCN(C(=O)[C@H](CCC(=O)O)NC(=O)c2cc(N3CCCC(O)C3)nc(-c3ccccc3)n2)CC1` (some centres undefined), the IC50 stood at 0.021 µM at P2Y purinoceptor 12 and 0.073 µM with Platelet [3] (Homo sapiens, Platelet, Plasma). In addition, the figures for the Activity in the data set with Platelet [1] and in the data set with Platelet [2] were less than 30% and less than 70%, respectively. In data set [4], the “Ratio IC50” value is reported as 3.5. In addition, the solubility entry in data set [5] and in data set [6] was “soluble” each time. The “inhibition (INH)” value (on Cytochrome P450 3A4 [7]; at Cytochrome P450 3A4 [8]; at Cytochrome P450 2D6; at Cytochrome P450 2C9; in data set [11]) was “Not Active” each time. The Stability result in the data set on Liver microsome [9] and in the data set on Liver microsome [10] was “Stable” each time.
For the compound `CCOC(=O)N1CCN(C(=O)[C@H](CCC(=O)O)NC(=O)c2cc(N3CCOCC3)nc(-c3ccccc3)n2)CC1`, the Activity with Platelet [1] was less than 30%; with Platelet [2], less than 70%. The solubility result in data set [5] and in data set [6] was “soluble” each time. The “inhibition (INH)” value (at Cytochrome P450 3A4 [7]; on Cytochrome P450 3A4 [8]; on Cytochrome P450 2D6; at Cytochrome P450 2C9; in [11]) was “Not Active” in each case. In addition, the Stability entry with Liver microsome [9] and in the data set on Liver microsome [10] was “Stable” each time.
For `CCOC(=O)N1CCN(C(=O)[C@H](CCC(=O)O)NC(=O)c2cc(N3CCC(N)C3)nc(-c3ccccc3)n2)CC1` (some centres undefined), the IC50 on P2Y purinoceptor 12 is 0.076 µM; in the data set with Platelet [3] (Homo sapiens, Platelet, Plasma) it was 0.086 µM. The figures for the Activity in the data set on Platelet [1] and in the data set on Platelet [2] were less than 30% and less than 70%, respectively. Moreover, the “Ratio IC50” value in data set [4] worked out at 1.1. For the same compound, the solubility result in data set [5] and in [6] was “soluble” throughout. Moreover, the “inhibition (INH)” value (on Cytochrome P450 3A4 [7]; at Cytochrome P450 3A4 [8]; on Cytochrome P450 2D6; at Cytochrome P450 2C9; in [11]) was “Not Active” each time. For the same compound, the Stability result with Liver microsome [9] and with Liver microsome [10] was “Stable” in each case.
Consider `CCOC(=O)N1CCN(C(=O)[C@H](CCC(=O)O)NC(=O)c2cc(C(C)(C)CO)nc(-c3ccccc3)n2)CC1`, for which the half-inhibitory concentration (IC50) on P2Y purinoceptor 12 worked out at 0.021 µM; in the data set with Platelet [3] (Homo sapiens, Platelet, Plasma), 0.121 µM. For the same compound, the Activity is reported as less than 30% in the data set on Platelet [1] and less than 70% in the data set with Platelet [2]. In data set [4], the “Ratio IC50” value was determined as 5.8. Moreover, the solubility entry in [5] and in data set [6] was “soluble” throughout. In addition, the “inhibition (INH)” value (at Cytochrome P450 3A4 [7]; at Cytochrome P450 3A4 [8]; at Cytochrome P450 2D6; on Cytochrome P450 2C9; in data set [11]) was “Not Active” throughout. The Stability result in the data set with Liver microsome [9] and in the data set on Liver microsome [10] was “Stable” in each case.
As to `CCOC(=O)N1CCN(C(=O)[C@H](CCC(=O)O)NC(=O)c2cc(N3CC[C@@H](O)C3)nc(-c3ccccc3)n2)CC1`, the half-maximal inhibitory concentration (IC50) at P2Y purinoceptor 12 stood at 0.052 µM; in the data set on Platelet [3] (Homo sapiens, Platelet, Plasma), 0.099 µM. The figures for the Activity in the data set with Platelet [1] and in the data set with Platelet [2] were less than 30% and less than 70%, respectively. The “Ratio IC50” value in data set [4] came to 1.9. The solubility entry in data set [5] and in data set [6] was “soluble” in each case. The “inhibition (INH)” value (on Cytochrome P450 3A4 [7]; on Cytochrome P450 3A4 [8]; at Cytochrome P450 2D6; at Cytochrome P450 2C9; in data set [11]) was “Not Active” each time. The Stability entry with Liver microsome [9] and with Liver microsome [10] was “Stable” throughout.
On to `CCOC(=O)N1CCN(C(=O)[C@H](CCC(=O)O)NC(=O)c2cc(N3CC[C@H](O)C3)nc(-c3ccccc3)n2)CC1`, for which the 50% inhibitory concentration (IC50) on P2Y purinoceptor 12 was 0.046 µM; with Platelet [3] (Homo sapiens, Platelet, Plasma) it was 0.068 µM. Besides, the values for the Activity in the data set on Platelet [1] and in the data set with Platelet [2] were less than 30% and less than 70%, respectively. In addition, the “Ratio IC50” value in data set [4] amounted to 1.5. For the same compound, the solubility entry in data set [5] and in data set [6] was “soluble” in each case. In addition, the “inhibition (INH)” value (on Cytochrome P450 3A4 [7]; on Cytochrome P450 3A4 [8]; at Cytochrome P450 2D6; on Cytochrome P450 2C9; in data set [11]) was “Not Active” throughout. Besides, the Stability entry with Liver microsome [9] and with Liver microsome [10] was “Stable” each time.
As for `CCOC(=O)N1CCN(C(=O)[C@H](CCC(=O)O)NC(=O)c2cc([C@H]3C[C@@H]3COC)nc(-c3ccccc3)n2)CC1` (racemic), the IC50 at P2Y purinoceptor 12 came to 0.039 µM; with Platelet [3] (platelet) it was 0.192 µM. Further, the Activity is less than 30% in the data set on Platelet [1] and less than 70% with Platelet [2]. Moreover, in [4], the “Ratio IC50” value was 4.9. Further, the solubility result in data set [5] and in data set [6] was “soluble” in each case. For the same compound, the “inhibition (INH)” value (on Cytochrome P450 3A4 [7]; on Cytochrome P450 3A4 [8]; at Cytochrome P450 2D6; at Cytochrome P450 2C9; in [11]) was “Not Active” each time. In addition, the Stability entry with Liver microsome [9] and in the data set with Liver microsome [10] was “Stable” in each case.
For the compound `CCOC(=O)N1CCN(C(=O)[C@H](CCC(=O)O)NC(=O)c2cc([C@H]3C[C@@H]3CO)nc(-c3ccccc3)n2)CC1` (racemic), the IC50 turned out to be 0.023 µM at P2Y purinoceptor 12 and 0.071 µM with Platelet [3] (Homo sapiens, Platelet, Plasma). Besides, the values for the Activity in the data set with Platelet [1] and with Platelet [2] were less than 30% and less than 70%, respectively. The “Ratio IC50” value in [4] came to 3.1. For the same compound, the solubility result in data set [5] and in data set [6] was “soluble” in each case. The “inhibition (INH)” value (on Cytochrome P450 3A4 [7]; at Cytochrome P450 3A4 [8]; on Cytochrome P450 2D6; on Cytochrome P450 2C9; in [11]) was “Not Active” in each case. Also, the Stability result in the data set on Liver microsome [9] and in the data set on Liver microsome [10] was “Stable” in each case.
